Hits are enriched below; roughly 3.1% of the tested compounds scored in any of these assays.
E-selectin induc – E-selectin induction on HUVECs; P16581; HUVEC E-selectin immunofluorescence imaging; normalized: neutral wells 0, TNF-alpha wells 100; activation, % at 7.58 µM; 260,000 compounds, 0.37% hits; AID 686992;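 active means mean E-selectin-positive cell signal at least 10% of the positive control, reached in at least 60% of replicates, without over 20% cell loss; inconclusive means no rule given, readout overlaps actives, possibly toxicity-flagged; inactive means the rest, including those meeting only one limit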
Target sequence (P16581 whole entry, looked up): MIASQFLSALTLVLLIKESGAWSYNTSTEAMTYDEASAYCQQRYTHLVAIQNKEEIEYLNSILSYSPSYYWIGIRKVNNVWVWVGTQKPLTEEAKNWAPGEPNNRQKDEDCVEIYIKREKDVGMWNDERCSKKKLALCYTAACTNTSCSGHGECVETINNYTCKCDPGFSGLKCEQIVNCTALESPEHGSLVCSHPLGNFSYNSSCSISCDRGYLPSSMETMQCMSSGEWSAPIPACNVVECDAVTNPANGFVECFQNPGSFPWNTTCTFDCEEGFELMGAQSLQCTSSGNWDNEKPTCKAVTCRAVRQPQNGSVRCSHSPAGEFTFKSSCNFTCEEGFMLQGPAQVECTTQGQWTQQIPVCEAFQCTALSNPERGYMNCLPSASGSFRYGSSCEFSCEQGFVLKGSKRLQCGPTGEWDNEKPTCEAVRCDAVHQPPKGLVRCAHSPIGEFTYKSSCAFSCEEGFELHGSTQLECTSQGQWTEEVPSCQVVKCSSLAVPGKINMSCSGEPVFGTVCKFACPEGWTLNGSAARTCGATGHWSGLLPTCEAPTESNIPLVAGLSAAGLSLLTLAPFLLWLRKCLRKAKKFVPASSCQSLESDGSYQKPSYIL
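Test system – human umbilical vein endothelial cells (HUVEC), E-selectin induction · Input – 3,000 HUVEC seeded per well · Buffer or medium – EGM-2, gelatin · Compound dosing – single-point compound dose · Detection – immunofluorescence imaging · Measure – percent E-selectin-positive cells · Controls – TNF-alpha high, DMSO low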
Cneo AK release – causes C. neoformans cell lysis; 360,000 compounds, 0.2% hits; adenylate kinase release luminescence, 4 h; normalised: neutral wells 0, clomiphene wells 100; lysis activity, % at 15 µM;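 active means mean lysis activity across replicates of at least 80%, whatever share of replicates individually reach that level; inactive means mean lysis activity below 80%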
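read-out = cell lysis signal | test system = log-phase Cryptococcus neoformans yeast cells | input = cells at 5 × 10^6 per mL | medium = fresh YPD growth medium | signal = luminescent adenylate kinase detection reagent | timing = 4 h at 37 °C static, read 1 h later | dosing = single dose | controls = Clomiphene as positive lysis control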
miR-122 sensor – miR-122 inhibition in Huh7 cells; Huh7 miR-122 Renilla luciferase sensor, 48 h; neutral wells = 0, positive control = 100; activation (reporter increase), % at 12.5 µM; 340,000 compounds, 0.3% hits;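 active means mean replicate activation score at least 90 and every replicate individually at or above 90; inconclusive means only one of the two criteria met; inactive means neither criterion met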;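 further: higher luciferase means less miR-122 activity so hits act as miR-122 inhibitors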
DENV2 CPE rescue – protects cells from dengue virus 2 cytopathic effect. DENV2-infected cells, cytopathic effect rescue, plate reader. CPE inhibition, % at 9.99 µM. 350,000 compounds, 1.7% hits. AID 651640; in the data active means CPE inhibition above about 20%, passing the limit was not always enough; inconclusive means no clear call, values can overlap the other calls; tested in BHK-21 cells;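 further: 0% = median of neutral control wells and 100% = median of positive control wells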
rRNA inh HTS – inhibits bacterial ribosomal RNA function over humanized ribosomes; E. coli WT GFP vs humanized-ribosome RFP mutants, fluorescence, 24 h; hits give low values; DMSO median 0, no signal -100; GFP signal change (wild-type ribosome), % (test concentration not listed); 350,000 compounds, 1.6% hits;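 active means significant combined selectivity score with lowered wild-type GFP, culture density cut under 30%, mutant RFP and density less affected; inactive means any of these conditions unmet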
An asterisk follows results filed as active; [ ] = remark or other dose.

Screening O=C(/C=C\Nc1ccc(S(=O)(=O)Nc2ncccn2)cc1)c1cccc2ccccc12 returned DENV2 CPE rescue 0 and rRNA inh HTS -20*.
Screening CCCN(C)C[C@H]1OCCCC[C@@H](C)Oc2ccc(NC(=O)CCC(F)(F)F)cc2C(=O)N([C@H](C)CO)C[C@@H]1C returned E-selectin induc 0, miR-122 sensor -2[16.7 µM] and rRNA inh HTS 2.
O=C(O)c1ncn(Cc2ccccc2)c1C(=O)O was read as Cneo AK release 1 and miR-122 sensor -6.
For O=C(COc1ccc2ccccc2c1Br)N1CCOCC1 the results were Cneo AK release 0 and miR-122 sensor 0.
For CCn1c(CCC(=O)O)nc2cc(S(=O)(=O)N3CCOCC3)ccc21 the results were E-selectin induc 117*, Cneo AK release 6, miR-122 sensor -7, DENV2 CPE rescue 13 and rRNA inh HTS 8.
C[C@H]1CCCCO[C@H](CN(C)C(=O)c2ccncc2)[C@@H](C)CN([C@@H](C)CO)C(=O)c2cc(NS(=O)(=O)c3ccc(F)cc3)ccc2O1 was read as E-selectin induc 0, Cneo AK release 51, miR-122 sensor 4[16.7 µM], DENV2 CPE rescue 1 and rRNA inh HTS -1.
Screening Cc1ccc(CSc2[nH]c(=O)ncc2C)cc1 returned Cneo AK release 1, miR-122 sensor -2, DENV2 CPE rescue 1 and rRNA inh HTS -19*.
`CCCCN1CC(=O)N2[C@H](c3ccc(OC)cc3)[C@@H]3C(=O)N(CC)C(=O)[C@@H]3[C@]2(Cc2ccccc2)C1=O` gave E-selectin induc 0, Cneo AK release 0, DENV2 CPE rescue -10 and rRNA inh HTS 4.
`COc1ccc(S(=O)(=O)Nc2ccc3c(c2)C(=O)N([C@@H](C)CO)C[C@@H](C)[C@H](CN(C)C(=O)Cc2ccccc2)OCCCC[C@H](C)O3)cc1` gave E-selectin induc 0, Cneo AK release -6, miR-122 sensor 4[16.7 µM], DENV2 CPE rescue 24* and rRNA inh HTS 1.
For CC(=O)c1c(C)[nH]c(C(=O)Nc2ccc(C)c(S(=O)(=O)Nc3ccc(C)cc3C)c2)c1C the results were E-selectin induc 2, Cneo AK release 1, miR-122 sensor 166*, DENV2 CPE rescue -1 and rRNA inh HTS -15.
`O=C(NC1Cc2ccccc2C1)[C@H]1[C@H](CO)[C@H]2Cn3c(ccc(-c4ccccc4F)c3=O)[C@@H]1N2` gave E-selectin induc 0, Cneo AK release 0, miR-122 sensor -3[16.7 µM], DENV2 CPE rescue 7 and rRNA inh HTS -1.
`O=c1[nH]c(=O)n2c(c1-c1ccccc1)OC(CBr)C2` (stereo not drawn) gave Cneo AK release 1, miR-122 sensor -6, DENV2 CPE rescue 75* and rRNA inh HTS -2.
COc1ccc(S(=O)(=O)Nc2cccc3c2O[C@H](CN(C)Cc2ccc(C(=O)Nc4ccccc4N)cc2)[C@@H](C)CN([C@@H](C)CO)C3=O)cc1 was read as E-selectin induc 0, DENV2 CPE rescue 12 and rRNA inh HTS -1.
Screening COc1cccc(/C=C2\CCc3ccccc3C2=O)c1 returned E-selectin induc 0, Cneo AK release -4, DENV2 CPE rescue -5 and rRNA inh HTS -20.
`CC(=O)NCCNc1nc(NCc2cccs2)nc2ccsc12` gave E-selectin induc 0, Cneo AK release -1, miR-122 sensor -7, DENV2 CPE rescue 71* and rRNA inh HTS -8.
`CCC(=O)N1CC2(C1)[C@H](c1ccc(-c3ccccc3OC)cc1)[C@H](CO)N2C(C)=O` gave E-selectin induc 0, DENV2 CPE rescue -2 and rRNA inh HTS 1.
`C[C@H](CO)N1C[C@H](C)[C@H](CN(C)S(=O)(=O)c2ccc(Cl)cc2)Oc2c(NC(=O)NC3CCCCC3)cccc2C1=O` gave Cneo AK release 0, miR-122 sensor -14[16.7 µM], DENV2 CPE rescue -19 and rRNA inh HTS -5.
C[C@H](CO)N1C[C@H](C)[C@H](CN(C)C(=O)Nc2ccc(F)cc2)OCCCC[C@H](C)Oc2ccc(NS(=O)(=O)c3ccc(Cl)cc3)cc2C1=O was read as E-selectin induc 0, Cneo AK release 10, miR-122 sensor -3[16.7 µM], DENV2 CPE rescue 6 and rRNA inh HTS -1.
For Cn1c(SCC(=O)N2CCCC2)nc2ccccc21 the results were E-selectin induc 3, DENV2 CPE rescue 2 and rRNA inh HTS 8.
CCC(=O)Nc1ccc2c(c1)C(=O)N(C)C[C@@H](OC)[C@@H](C)CN(C(C)=O)[C@@H](C)CO2 was read as E-selectin induc 0, Cneo AK release -10, miR-122 sensor 2[16.7 µM], DENV2 CPE rescue 32* and rRNA inh HTS -1.
Screening CC(=O)N1C[C@H]2CON(C)[C@H]2C[C@H]1c1cccc(-c2ccccc2)c1 returned Cneo AK release 1, miR-122 sensor -6 and DENV2 CPE rescue -7.
Screening Cc1noc(C)c1S(=O)(=O)Nc1cccc2c1O[C@H](CN(C)S(=O)(=O)c1ccccc1)[C@H](C)CN([C@H](C)CO)C2=O returned E-selectin induc 0, Cneo AK release 7, miR-122 sensor -12[16.7 µM], DENV2 CPE rescue 54* and rRNA inh HTS -1.
O=C(C[C@H]1CC[C@H](NC(=O)C2CCC2)[C@@H](CO)O1)NC1CCC1 was read as E-selectin induc -1, Cneo AK release 3, miR-122 sensor 17[16.7 µM], DENV2 CPE rescue 40* and rRNA inh HTS 2.
For O=C(NCc1ccccc1)C(c1ccncc1)n1c(=O)c(-c2ccccc2)nc2ccccc21 (stereo not drawn) the results were E-selectin induc 0 and DENV2 CPE rescue 40*.
Screening C[C@@H]1CCCCO[C@H](CN(C)S(=O)(=O)c2ccc(F)cc2)[C@H](C)CN([C@H](C)CO)C(=O)c2cc(NC(=O)C3CCCCC3)ccc2O1 returned E-selectin induc 0, Cneo AK release 0, miR-122 sensor -15[16.7 µM], DENV2 CPE rescue inconclusive and rRNA inh HTS -2.
CN(C)CCCNc1cc(O)c2ncccc2c1 was read as E-selectin induc 0, Cneo AK release 6, miR-122 sensor 1, DENV2 CPE rescue 57* and rRNA inh HTS 80.
`CCN(CC(=O)Nc1ccccc1C(F)(F)F)C(=O)c1ccc2c(c1)NC(=O)C(C)S2` (stereo not drawn) gave E-selectin induc 0, Cneo AK release -2, miR-122 sensor 0 and DENV2 CPE rescue inconclusive.
`CN(C(=O)c1ccc(NC(=O)Cc2ccc(NC(=O)C3CCN(C(=O)C4CCCCC4)CC3)cc2)cc1)C1CCCC1` gave E-selectin induc 0, Cneo AK release 0, miR-122 sensor 2, DENV2 CPE rescue 86* and rRNA inh HTS -1.
